Calls of active or inactive are those of the source. No cut-off for these calls is given here.
Tests used:
[1] = test system: Mus musculus; assay: Anti-tumor activity against TH-MYCN +/+ transgenic neuroblastoma 129x1/SvJ.Tg (TH-MYCN)41Waw/Nci mouse model assessed as reduction in tumor growth at 10 mg/kg, ip measured upto 7 days by ultrasound imaging analysis; type: functional, organism-based; settings: time <= 7.0 day
Outline: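 Homozygous TH-MYCN+/+ mice (129×1/SvJ background, genotyped) with spontaneous neuroblastoma dosed IP, vehicle n = 7, 10 mg/kg n = 8, six treatments; a 100 mg/kg group got three. Tumor burden by abdominal ultrasound under 1–3% isoflurane; tumors excised and weighed at end; groups compared by t-test.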

[2] = target: T1, Vitamin D3 receptor (Homo sapiens) (UniProt P11473); assay: Antagonist activity at VDR LBD (unknown origin) transfected in HEK-293T cells assessed as inhibition of 1,25(OH)2D3-induced receptor transactivation incubated for 16 hrs by Bright-Glo luciferase assay; type: cell-based; settings: filed as antagonist
T1 sequence (whole entry): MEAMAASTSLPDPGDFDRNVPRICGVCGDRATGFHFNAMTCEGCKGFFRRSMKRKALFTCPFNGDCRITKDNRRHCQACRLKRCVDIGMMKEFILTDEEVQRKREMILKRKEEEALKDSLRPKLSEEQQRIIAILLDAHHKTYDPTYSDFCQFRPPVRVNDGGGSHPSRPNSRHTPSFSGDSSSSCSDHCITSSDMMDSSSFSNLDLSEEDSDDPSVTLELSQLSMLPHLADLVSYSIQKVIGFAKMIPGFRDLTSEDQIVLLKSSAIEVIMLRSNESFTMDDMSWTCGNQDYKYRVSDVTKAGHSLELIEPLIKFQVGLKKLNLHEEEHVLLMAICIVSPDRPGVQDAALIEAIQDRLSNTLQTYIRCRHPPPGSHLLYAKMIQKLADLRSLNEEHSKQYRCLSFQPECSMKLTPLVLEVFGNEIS
Outline: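 HEK293T on matrigel, lipid-transfected with VDR-CMV plasmid and CYP24A1-luciferase reporter; after 16 h, replated at 15,000 cells/well, compound added 4 h later together with 10 nM 1,25(OH)2D3; 16 h at 37 °C, 5% CO2; luminescence read. At least two independent experiments in quadruplicate; nonlinear regression, variable slope.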

[3] = Toxicity in TH-MYCN +/+ transgenic neuroblastoma 129x1/SvJ.Tg (TH-MYCN)41Waw/Nci mouse model assessed as effect on macrophage population at 10 mg/kg, ip qd by flow cytometry; type: organism-based; settings: in vivo
Outline: (§1)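 Immune cells isolated from TH-MYCN tumor-bearing mice treated with vehicle or compound; CD45+, CD4+, CD8+, macrophage, patrolling monocyte/DC and CD11b+ populations quantified by flow cytometry with characterized markers.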

[4] = target: T1, Vitamin D3 receptor (Homo sapiens); assay: Antagonist activity at VDR LBD (unknown origin) using Alexa Fluor 647-labeled SRC2-3 as substrate incubated for 2 hrs in presence of calcitriol by fluorescence polarization assay; settings: filed as antagonist
Outline: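 VDR-LBD (0.1 μM) with Alexa Fluor 647-labelled SRC2-3 (17.5 nM) and 10 nM 1,25(OH)2D3 in 25 mM PIPES, 50 mM NaCl, 0.01% NP-40, pH 6.75. Compounds were serially diluted 1:2 from 10 mM DMSO stocks and incubated 2 h. Polarization was read at 635/685 nm. Three independent experiments in quadruplicate; IC50 by variable-slope nonlinear regression.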

[5] = test system: ES-2; assay: Anti-tumor activity against human ES2 cells xenografted in NSG mouse assessed as reduction in tumor volume at 10 mg/kg, ip measured upto 30 days; type: functional, organism-based; settings: time <= 30.0 day
Outline: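 NSG mice, 6–8 weeks, injected subcutaneously in right flank with ES2 (250,000) or SH-SY5Y/BE(2)C (1 million) cells in cold matrigel/serum-free RPMI 1:1. Once palpable, 10 mg/kg IP M–F vs vehicle; volume (length × width2)[…]; BE(2)C and ES2 monitored alternate days; endpoint 2000 mm3; % change in volume, t-test.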

[6] = test system: SK-N-AS; assay: Cytotoxicity against human SK-N-AS cells assessed as reduction in cell viability incubated for 48 hrs by MTS assay; type: functional, cell-based; settings: dose 0.1-10 µM, DDE = dose-dependent effect
Outline: (§2)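 Neuroblastoma lines seeded 5,000 cells/well, attached overnight, treated 48 h in complete medium (DMSO ≤0.2%); MTS reagent 1:10 in fresh RPMI 2–4 h, absorbance 490 nm.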

[7] = test system: Kelly; assay: Cytotoxicity against human Kelly cells assessed as reduction in cell viability incubated for 48 hrs by MTS assay; type: functional, cell-based; settings: dose 0.1-10 µM, DDE = dose-dependent effect; outline: as §2
[8] = test system: 2008; assay: Induction of apoptosis in human 2008 cells assessed as cleaved PARP1 expression levels at 250 nM incubated for 18 hrs by western blot analysis (reference value: 4%); type: functional
[9] = test system: SK-OV-3; assay: Cytotoxicity against human SK-OV-3 cells assessed as reduction in cell viability incubated for 24 hrs by MTS assay; type: functional, cell-based; settings: dose 0.25-1.25 µM, DDE = dose-dependent effect
Outline: (§3)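 Ovarian lines seeded 5,000 cells/well, attached overnight, treated 24 h in complete medium (DMSO ≤0.2%); MTS reagent 1:10 in fresh RPMI 2–4 h, absorbance 490 nm; triplicate, % of DMSO-treated cells.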

[10] = target: T1, Vitamin D3 receptor (Homo sapiens); assay: Antagonist activity at VDR in human BE2C cells assessed as reduction in cyclin-D expression at 1 uM incubated for 24 hrs by western blot analysis relative to control; type: cell-based; settings: filed as antagonist
Outline: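 BE(2)-C cells given 1 μM for 24 h; immunoblot with β-actin or α-tubulin loading control; normalized densitometry.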

[11] = test system: HEK-293T; assay: Cytotoxicity against HEK-293T cells assessed as inhibition of cell proliferation upto 100 uM incubated for 18 hrs by MTS assay; type: toxicity, cell-based; settings: human
[12] = test system: Caov-3 cell line; assay: Cytotoxicity against human Caov-3 cell line assessed as reduction in cell viability incubated for 24 hrs by MTS assay; type: functional, cell-based; settings: dose 0.25-1.25 µM, DDE = dose-dependent effect; outline: as §3
[13] = test system: OVCAR-8; assay: Cytotoxicity against human OVCAR-8 cells assessed as reduction in cell viability incubated for 24 hrs by MTS assay; type: functional, cell-based; settings: dose 0.25-1.25 µM, DDE = dose-dependent effect; outline: as §3
[14] = test system: D283 Med; assay: Anti-tumor activity against human D283 Med cells xenografted in NSG mouse assessed as reduction in tumor size at 10 mg/kg, ip measured on day 12; type: functional, organism-based; settings: time 12.0 day
Outline: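 NSG mice implanted subcutaneously with 1 million D283, PANC-1 or BXPC-3 cells in matrigel/DMEM 1:1; once palpable, 10 mg/kg IP M–F vs vehicle; volume (length × width2)[…], % change; endpoint 2000 mm3; tumors excised and weighed; unpaired t-test.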

[15] = test system: SH-EP1; assay: Cytotoxicity against human SH-EP1 cells assessed as reduction in cell viability incubated for 48 hrs by MTS assay; type: functional, cell-based; settings: dose 0.1-10 µM, DDE = dose-dependent effect; outline: as §2
[16] = Toxicity in NSG mouse xenografted with human ES2 cells assessed as body weight change at 10 mg/kg, ip measured upto 30 days; type: organism-based; settings: in vivo, 720 h, time < 30 day
[17] = Toxicity in TH-MYCN +/+ transgenic neuroblastoma 129x1/SvJ.Tg (TH-MYCN)41Waw/Nci mouse model assessed as effect on CD45+ cells population at 10 mg/kg, ip qd by flow cytometry; type: organism-based; settings: in vivo; outline: as §1
[18] = target: T1, Vitamin D3 receptor (Homo sapiens); assay: Antagonist activity at VDR in human 2008 cells assessed as suppression of importin-4 expression at 250 nM incubated for 12 to 18 hrs by western blot analysis relative to control; type: cell-based; settings: filed as antagonist, time 12-18 hrs
Outline: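 2008 ovarian cancer cells exposed 250 nM, 18 h; immunoblot with loading control (GAPDH for RXR-α, α-tubulin for Importin-4); band densitometry normalized to loading control.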

[19] = Toxicity in TH-MYCN +/+ transgenic neuroblastoma 129x1/SvJ.Tg (TH-MYCN)41Waw/Nci mouse model assessed as effect on CD8+ cells population at 10 mg/kg, ip qd by flow cytometry; type: organism-based; settings: in vivo; outline: as §1
[20] = Toxicity in TH-MYCN +/+ transgenic neuroblastoma 129x1/SvJ.Tg (TH-MYCN)41Waw/Nci mouse model assessed as effect on CD11b+ cells population at 10 mg/kg, ip qd by flow cytometry; type: organism-based; settings: in vivo; outline: as §1
[21] = test system: Tumor cell line; assay: Cytotoxicity against tumor cells in TH-MYCN +/+ transgenic neuroblastoma 129x1/SvJ.Tg (TH-MYCN)41Waw/Nci mouse model assessed as reduction in viability of tumor spheres measured after 3 days by light microscopy; type: functional, cell-based; settings: dose 1-4 µM, time 3.0 day, DDE = dose-dependent effect
Outline: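 Tumor cells mechanically dissociated from tumors of three homozygous TH-MYCN mice, grown as spheres in RPMI1640 with 20% FBS, 2-mercaptoethanol, pyruvate and NEAA; treated 3 days; viability by MTS; spheres imaged by light microscopy.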

With `CC(C)CCC[C@@H](C)[C@H]1CC[C@@H]2[C@]1(C)CCC1[C@]23C=C[C@]2(C[C@@H](OC(=O)CBr)CC[C@]12C)n1c(=O)n(C)c(=O)n13` (stereo partly specified) the Activity [1] was “Active”, the Activity [2] was 20.8 µM and the Activity [3] was “Non-Toxic”. The Activity [4] was 2.9 µM, the Activity [5] was “Active” and the Activity [6] was “Dde”. The Activity [7] was “Dde”, the Activity [8] was 22.8% and the Activity [9] was “Dde”. The fold change (FC) [10] was 0.8, the Activity [11] was “Non-Toxic” and the Activity [12] was “Dde”. The Activity [13] was “Dde”, the Activity [14] was “Active” and the Activity [15] was “Dde”. The Activity [16] was “Non-Toxic”, the Activity [17] was “Non-Toxic” and the fold change (FC) [18] was 0.82. For the same compound, the Activity [19] was “Non-Toxic”, the Activity [20] was “Non-Toxic” and the Activity [21] was “Dde”.

Reference: ChEMBL document CHEMBL5154854, “Identification of a Vitamin-D Receptor Antagonist, MeTC7, which Inhibits the Growth of Xenograft and Transgenic Tumors In Vivo” (J Med Chem, 2022)
